Experimental data as given in ChEMBL document CHEMBL1137710, “Synthesis and in vitro antitumor activity of new quinoxaline derivatives” (2009).

Assays:
Assay type in all cases: functional
[1] = system: NCI-H460; assay: Anticancer activity against human NCI-H460 cells assessed as cell growth at 100 uM after 48 hrs by sulforhodamine B assay; settings: NCI-H460, 48 h, read-out: Activity
[2] = system: MCF7; assay: Anticancer activity against human MCF7 cells assessed as cell growth at 100 uM after 48 hrs by sulforhodamine B assay; settings: MCF7, 48 h, read-out: Activity
[3] = system: SF-268; assay: Anticancer activity against human SF268 cells assessed as cell growth at 100 uM after 48 hrs by sulforhodamine B assay; settings: SF-268, 48 h, read-out: Activity
[4] = system: HL-60(TB); assay: Growth inhibition of human HL-60(TB) cells after 48 hrs by sulforhodamine B assay; settings: HL-60, 48 h
In short: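 Tested only on compounds active in a three-line prescreen, in the NCI 60-human-tumour-cell-line panel over a 5-log dose range. Values come from dose–response curves as log10 molar GI50, the concentration inhibiting 50% net cell growth. Log10 TGI (total growth inhibition) and log10 LC50 (50% net cell death) were derived too. Mean graph midpoints include insensitive lines at the highest concentration tested.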

[5] = system: K562; assay: Growth inhibition of human K562 cells after 48 hrs by sulforhodamine B assay; settings: K562, 48 h
In short: (§1)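 NCI 60-human-tumor-cell-line panel, with compounds tested over a 5-log dose range. Values are taken from dose-response curves as log10 molar concentrations: GI50 is 50% net growth inhibition, TGI is total growth inhibition, and LC50 is 50% net cell death.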

[6] = Growth inhibition of human […] cells after 48 hrs by sulforhodamine B assay; in short: as §1
[7] = system: HOP-62; assay: Growth inhibition of human HOP62 cells after 48 hrs by sulforhodamine B assay; settings: HOP-62, 48 h; in short: as §1
[8] = system: NCI-H322M; assay: Growth inhibition of human NCI-H322M cells after 48 hrs by sulforhodamine B assay; in short: as §1
[9] = system: NCI-H522; assay: Growth inhibition of human NCI-H522 cells after 48 hrs by sulforhodamine B assay; settings: NCI-H522, 48 h; in short: as §1
[10] = system: SW-620; assay: Growth inhibition of human SW620 cells after 48 hrs by sulforhodamine B assay; settings: SW-620, 48 h
In short: (§2)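 Run in the NCI 60-human-tumour-cell-line panel, tested over a 5-log dose range. Dose–response curves gave three values per cell line, each as a log10 molar concentration: GI50 (50% inhibition of net cell growth), TGI (total inhibition of net growth) and LC50 (50% net cell death). The mean graph midpoint is the arithmetic mean over all lines, with insensitive lines entered at the highest concentration tested.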

[11] = system: SF-268; assay: Growth inhibition of human SF268 cells after 48 hrs by sulforhodamine B assay; settings: SF-268, 48 h; in short: as §1
[12] = system: SNB-19; assay: Growth inhibition of human SNB19 cells after 48 hrs by sulforhodamine B assay; settings: SNB-19, 48 h; in short: as §2
[13] = system: U-251; assay: Growth inhibition of human U251 cells after 48 hrs by sulforhodamine B assay; settings: U-251, 48 h; in short: as §2
[14] = system: LOX IMVI; assay: Growth inhibition of human LOXIMVI cells after 48 hrs by sulforhodamine B assay; in short: as §1
[15] = system: M14; assay: Growth inhibition of human M14 cells after 48 hrs by sulforhodamine B assay; settings: M14, 48 h; in short: as §1
[16] = system: SK-MEL-28; assay: Growth inhibition of human SK-MEL-28 cells after 48 hrs by sulforhodamine B assay; settings: SK-MEL-28, 48 h; in short: as §1
[17] = system: UACC-62; assay: Growth inhibition of human UACC62 cells after 48 hrs by sulforhodamine B assay; settings: UACC-62, 48 h; in short: as §2
[18] = system: IGROV-1; assay: Growth inhibition of human IGROV1 cells after 48 hrs by sulforhodamine B assay; settings: IGROV-1, 48 h; in short: as §1
[19] = system: OVCAR-3; assay: Growth inhibition of human OVCAR-3 cells after 48 hrs by sulforhodamine B assay; settings: OVCAR-3, 48 h; in short: as §1
[20] = system: OVCAR-4; assay: Growth inhibition of human OVCAR4 cells after 48 hrs by sulforhodamine B assay; settings: OVCAR-4, 48 h; in short: as §1
[21] = system: OVCAR-8; assay: Growth inhibition of human OVCAR8 cells after 48 hrs by sulforhodamine B assay; settings: OVCAR-8, 48 h; in short: as §1
[22] = system: 786-0; assay: Growth inhibition of human 786-0 cells after 48 hrs by sulforhodamine B assay; settings: 786-0, 48 h; in short: as §1
[23] = system: CAKI-1; assay: Growth inhibition of human Caki1 cells after 48 hrs by sulforhodamine B assay; settings: CAKI-1, 48 h; in short: as §1
[24] = system: UO-31; assay: Growth inhibition of human UO31 cells after 48 hrs by sulforhodamine B assay; settings: UO-31, 48 h; in short: as §2
[25] = system: PC-3; assay: Growth inhibition of human PC3 cells after 48 hrs by sulforhodamine B assay; settings: PC-3, 48 h; in short: as §1
[26] = system: NCI/ADR-RES; assay: Growth inhibition of human NCI/ADR-RES cells after 48 hrs by sulforhodamine B assay; in short: as §1
[27] = Growth inhibition of human Hs 578T cells after 48 hrs by sulforhodamine B assay; in short: as §1
[28] = system: MDA-MB-435; assay: Growth inhibition of human MDA-MB-435 cells after 48 hrs by sulforhodamine B assay; settings: MDA-MB-435, 48 h; in short: as §1
[29] = system: MCF7; assay: Growth inhibition of human MCF7 cells after 48 hrs by sulforhodamine B assay; settings: MCF7, 48 h; in short: as §1
[30] = read-out: pLC50 (the source's name) (converted)

COc1ccc(CNc2nc3cc(N)cc(N)c3nc2-c2ccccc2)cc1OC
growth at 100 µM [1]: 3%
growth at 100 µM [2]: 0%
growth at 100 µM [3]: 47%
GI50 [4]: 3.16 µM
LC50 [4]: > 100 µM
TGI ([4]; read-out: pTGI (converted)): 81.3 µM
GI50 [5]: 6.03 µM
LC50 [5]: > 100 µM
TGI ([5]; read-out: pTGI (converted)): > 100 µM
GI50 [6]: 2.14 µM
LC50 [6]: > 100 µM
TGI ([6]; read-out: pTGI (converted)): 7.24 µM
GI50 [7]: 18.2 µM
LC50 [7]: 64.6 µM
TGI ([7]; read-out: pTGI (converted)): 34.7 µM
GI50 [8]: 22.9 µM
LC50 [8]: 100 µM
TGI ([8]; read-out: pTGI (converted)): 47.9 µM
GI50 [9]: 2.69 µM
LC50 [9]: 63.1 µM
TGI ([9]; read-out: pTGI (converted)): 6.31 µM
GI50 [10]: 5.25 µM
CC50 [10, 30]: > 100 µM
TGI ([10]; read-out: pTGI (converted)): > 100 µM
GI50 [11]: 14.8 µM
LC50 [11]: > 100 µM
TGI ([11]; read-out: pTGI (converted)): 60.3 µM
GI50 [12]: 25.7 µM
LC50 [12]: > 100 µM
TGI ([12]; read-out: pTGI (converted)): > 100 µM
GI50 [13]: 17 µM
LC50 (50% net cell kill) [13]: 89.1 µM
TGI ([13]; read-out: pTGI (converted)): 38.9 µM
GI50 [14]: 3.09 µM
LC50 [14]: > 100 µM
TGI ([14]; read-out: pTGI (converted)): 14.1 µM
GI50 [15]: 4.27 µM
CC50 [15, 30]: 33.9 µM
TGI ([15]; read-out: pTGI (converted)): 7.76 µM
GI50 [16]: 13.5 µM
CC50 [16, 30]: 67.6 µM
TGI ([16]; read-out: pTGI (converted)): 30.2 µM
GI50 [17]: 12.9 µM
CC50 [17, 30]: 53.7 µM
TGI ([17]; read-out: pTGI (converted)): 26.3 µM
GI50 [18]: 11.5 µM
CC50 [18, 30]: > 100 µM
TGI ([18]; read-out: pTGI (converted)): 40.7 µM
GI50 [19]: 1.32 µM
CC50 [19, 30]: 8.51 µM
TGI ([19]; read-out: pTGI (converted)): 3.31 µM
GI50 [20]: 2.69 µM
CC50 [20, 30]: 52.5 µM
TGI ([20]; read-out: pTGI (converted)): 7.41 µM
GI50 [21]: 6.76 µM
CC50 [21, 30]: > 100 µM
TGI ([21]; read-out: pTGI (converted)): 33.9 µM
GI50 [22]: 15.5 µM
CC50 [22, 30]: 75.9 µM
TGI ([22]; read-out: pTGI (converted)): 34.7 µM
GI50 [23]: 11.2 µM
CC50 [23, 30]: 53.7 µM
TGI ([23]; read-out: pTGI (converted)): 24.5 µM
GI50 [24]: 13.5 µM
CC50 [24, 30]: > 100 µM
TGI ([24]; read-out: pTGI (converted)): 45.7 µM
GI50 [25]: 8.32 µM
CC50 [25, 30]: 83.2 µM
TGI ([25]; read-out: pTGI (converted)): 27.5 µM
GI50 [26]: 17.8 µM
CC50 [26, 30]: > 100 µM
TGI ([26]; read-out: pTGI (converted)): 66.1 µM
GI50 [27]: 33.9 µM
CC50 [27, 30]: > 100 µM
TGI ([27]; read-out: pTGI (converted)): > 100 µM
GI50 [28]: 1.95 µM
CC50 [28, 30]: 8.51 µM
TGI ([28]; read-out: pTGI (converted)): 4.07 µM
GI50 [29]: 25.7 µM
CC50 [29, 30]: > 100 µM
TGI ([29]; read-out: pTGI (converted)): > 100 µM
